This experiment deals with PKC rat-brain isozyme mixture. The experiment in a line: Protein kinase C isozyme mixture competitive binding assay with. Conditions: read-out: Kd of (^3H)PDBu; measured under these assay conditions. The gist of the method: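 Rat-brain PKC isozyme mixture in Tris-HCl pH 7.4 buffer with KCl, CaCl2 and BSA, plus phosphatidylserine vesicles; (3H)PDBu added in DMSO. Triplicate vials incubated at 37 °C for 90 min, then 15 min on ice. Nonspecific binding from an unlabelled analogue at 5 μM assay concentration. Filtered through poly(ethyleneamine)-soaked filters, washed with ice-cold 20 mM Tris pH 7.4, scintillation-counted.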

Regarding `CCCC(=O)OC1C(C)C2(O)C(C=C(CO)CC3(O)C(=O)C(C)=CC32)C2C(C)(C)C12OC(=O)CCC` (stereo not shown) [(^3H)PDBu, (^3H)phorbol dibutyrate], the dissociation constant Kd (usually the concentration at which binding is half-saturated) was found to be 1.55 nM.

(Values after publication PMC3963460 (Synthesis, 2013).)
